{"data": "Results collected from several papers", "target": "Serine/threonine-protein kinase Chk1 (CHEK1, Homo sapiens, UniProt O14757)", "Sequence (O14757 1-476, as in one of the studies)": "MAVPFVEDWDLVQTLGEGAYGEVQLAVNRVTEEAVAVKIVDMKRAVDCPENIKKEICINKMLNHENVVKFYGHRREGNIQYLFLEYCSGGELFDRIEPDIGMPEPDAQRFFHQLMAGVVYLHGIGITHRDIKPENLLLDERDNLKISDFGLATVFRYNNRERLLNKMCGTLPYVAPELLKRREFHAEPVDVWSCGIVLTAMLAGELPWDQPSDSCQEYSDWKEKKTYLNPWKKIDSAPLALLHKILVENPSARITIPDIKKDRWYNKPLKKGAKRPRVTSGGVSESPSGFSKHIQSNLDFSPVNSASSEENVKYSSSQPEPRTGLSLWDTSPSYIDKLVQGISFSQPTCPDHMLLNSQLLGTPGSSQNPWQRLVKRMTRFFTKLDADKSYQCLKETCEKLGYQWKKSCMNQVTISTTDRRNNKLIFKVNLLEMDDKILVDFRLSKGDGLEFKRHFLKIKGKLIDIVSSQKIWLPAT", "note": "Lines come from different studies, so protocols differ."}
{"Compound": "O=C(c1ccc(Nc2nccc(-c3cc4ccccc4s3)n2)cc1)N1CCC(N2CCCC2)CC1", "assay": "binding, competition with immobilised ligand", "conditions": "1 µM", "remaining binding": "100%"}
{"Compound": "Cc1cc(-n2nc(Cc3cc(F)cc(C(F)(F)F)c3)nc2C)ccc1C(N)=O", "assay": "cell-free assay, competition with immobilised ligand", "conditions": "1 µM", "remaining binding": "100%"}
{"Compound": "O=C(Nc1c[nH]nc1C(=O)NC1CCNCC1)c1cc(F)cc(F)c1", "assay": "binding, competition with immobilised ligand", "conditions": "1 µM", "remaining binding": "100%"}
{"Compound": "Cc1cnc(Nc2ccc(C(=O)N3CCC(N4CCCC4)CC3)cc2)nc1-c1cc2ccccc2s1", "assay": "binding, competition with immobilised ligand", "conditions": "1 µM", "remaining binding": "33%"}
{"Compound": "CN(CCCC(F)(F)F)c1nccc(-c2cnn3ncccc23)n1", "assay": "binding", "conditions": "1 µM", "remaining binding": "100%"}
{"Compound": "CNC(=O)[C@@H]1CC[C@@H](n2c(-c3ccc4cnccc4c3)nc3ccc(C(=O)NCc4cccc(C(N)=O)c4)cc32)C1", "assay": "binding, competition with immobilised ligand", "conditions": "1 µM", "remaining binding": "100%"}
{"Compound": "c1cncc(-c2cccc(Nc3nccc(NC4CCCCC4)n3)c2)c1", "assay": "binding, competition with immobilised ligand", "conditions": "10 µM", "remaining binding": "94%"}
{"Compound": "Cc1cc(C)c(-n2ccn3nc(-c4cccnc4)cc23)cc1NC(=O)c1cc(C#N)cc(S(F)(F)(F)(F)F)c1", "assay": "cell-free assay, competition with immobilised ligand", "conditions": "0.1 µM", "remaining binding": "86%"}
{"Compound": "F[C@@H]1CCN(c2nccc(-c3cnn4ncccc34)n2)C1", "assay": "binding", "conditions": "1 µM", "remaining binding": "92%"}
{"Compound": "Cc1nc(C2CCN(C(=O)c3ccc(OC(F)(F)F)cc3N)CC2)c2ncc(N3CCN(C)CC3)cc2n1", "assay": "cell-free assay, competition with immobilised ligand", "conditions": "1 µM", "remaining binding": "100%"}
{"Compound": "CN(c1nccc(-c2cnn3ncccc23)n1)C1CC1", "assay": "binding", "conditions": "1 µM", "remaining binding": "78%"}
{"Compound": "FC(F)(F)c1ccc2c(c1)nc(-c1cccnc1)n2C1CC1", "assay": "cell-free assay, competition with immobilised ligand", "conditions": "1 µM", "remaining binding": "100%"}
{"Compound": "COc1cnc(Nc2cccc(S(N)(=O)=O)c2)nc1N1CCN(c2ccccc2)C(=O)C1", "assay": "binding, competition with immobilised ligand", "conditions": "1 µM", "remaining binding": "100%"}
{"Compound": "N[C@H]1CCN(c2nccc(-c3cnn4ncccc34)n2)C1", "assay": "binding", "conditions": "1 µM", "remaining binding": "100%"}
{"Compound": "CC(=O)Nc1c(C(C)=O)c(=O)n(C)c2nc(-c3ccc(Cl)cc3Cl)c(-c3ccc(Cl)cc3)cc12", "assay": "cell-free assay, competition with immobilised ligand", "conditions": "1 µM", "remaining binding": "100%"}
{"Compound": "COc1ncc2cc3ccccc3nc2c1C#N", "assay": "cell-free assay, competition with immobilised ligand", "conditions": "5 µM", "remaining binding": "100%"}
{"Compound": "CCCCN(CCCC)C(=O)CN1C[C@H](c2cc(OC)c3c(c2)OCO3)[C@@H](C(=O)O)[C@@H]1CC(C)(C)CCC", "assay": "cell-free assay, competition with immobilised ligand", "conditions": "1 µM", "remaining binding": "100%"}
{"Compound": "C[C@@H]1CN(c2ccc3ncc(-c4ccc5[nH]nc(C6CC6)c5c4)n3n2)C[C@H](C)O1", "assay": "binding, competition with immobilised ligand", "conditions": "50 nM", "remaining binding": "91%"}
{"Compound": "C[C@@H]1CCN(c2nccc(-c3cnn4ncccc34)n2)C1", "assay": "binding", "conditions": "1 µM", "remaining binding": "100%"}
{"Compound": "CC(C)(C)c1ccc(-c2nc(CBr)nn2-c2cccc(O)c2)cc1", "assay": "cell-free assay, competition with immobilised ligand", "conditions": "10 µM", "remaining binding": "86%"}
{"Compound": "O=C(NCCCN1CCOCC1)c1ccc(Nc2nccc(-c3cc4ccccc4s3)n2)cc1", "assay": "binding, competition with immobilised ligand", "conditions": "1 µM", "remaining binding": "100%"}
{"Compound": "N#Cc1ccc(Nc2ccc3[nH]c(=O)[nH]c3c2)c(Cl)c1", "assay": "cell-free assay, competition with immobilised ligand", "conditions": "1 µM", "remaining binding": "98%"}
{"Compound": "Cc1cnn2ncc(-c3ccnc(N(C)C)n3)c2c1", "assay": "binding", "conditions": "1 µM", "remaining binding": "100%"}
